The text below walks through data of ChEMBL document CHEMBL1629499, “Synthesis, crystal structure and biological evaluation of novel 2-(5-(hydroxymethyl)-3-phenyl-1H-pyrazol-1-yl)-1-phenylethanol derivatives” (Eur J Med Chem, 2010).

Active and inactive are the calls of the source. The rule behind the calls is not given here.

Assay type in all cases: functional, cell-based
Assay [1] deals with A549. In words: Anticancer activity against human A549 cells assessed as cell viability at 60 uM after 48 hrs by phase contrast microscopy. The gist of the method: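 A549 lung cancer cells grown in RPMI 1640 with 10% bovine calf serum and 80 U/ml gentamicin at 37 °C, 5% CO2, seeded at 6250/cm². After 48 h exposure, cells inspected by phase contrast microscopy for morphology and cell number.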

Assay [2] has as its system A549. Kind of assay: Induction of apoptosis in human A549 cells assessed as morphological changes at 60 uM after 48 hrs by Hoechst 33258 staining-based fluorescence microscopy. The gist of the method: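 A549 cells exposed 48 h, stained with Hoechst 33258 and examined by fluorescence microscopy for chromatin condensation and nuclear DNA fragmentation.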
The test system of assay [3] is A549. In words: Induction of necrosis in human A549 cells assessed as LDH release at 60 uM after 48 hrs. Summed up:
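LDH activity measured in culture medium of A549 cells after 48 h exposure and compared with control cells.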

In assay [4] the test system is A549. In words: Anticancer activity against human A549 cells assessed as upregulation of LC3-2 expression at 60 uM after 48 hrs by Western blot analysis. The gist of the method:
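After 48 h treatment, A549 cells washed in ice-cold PBS and lysed in 0.5% SDS buffer (25 mM Tris-HCl pH 7.5, EDTA, NaCl, PMSF, protease inhibitors). Protein measured by Bradford. Equal protein run on 15% SDS-PAGE, transferred to PVDF, probed overnight at 4 °C with primary antibody, β-actin as loading control. HRP secondary, chemiluminescent detection on film, bands quantified by densitometry.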

Assay [5] relates to A549. Kind of assay: Cell cycle arrest in human A549 cells assessed as accumulation in G1 phase at 60 uM after 48 hrs using propidium iodide staining by flow cytometry (reference value: 22%).

Turning to `OCc1cc(-c2ccccc2)nn1CC(O)c1ccccc1` (stereo unspecified), the result in the assay on A549 [1] was inactive.

For `OCc1cc(-c2ccc(Cl)cc2)nn1CC(O)c1ccc(Cl)cc1` (stereo unspecified), the outcome with A549 [2] and in the assay with A549 [3] was inactive. For the same compound, the outcome in the assay with A549 [4] was Active.

As to `COc1ccc(-c2cc(CO)n(CC(O)c3ccc(OC)cc3)n2)cc1` (stereo unspecified), the result in the assay on A549 [1] was inactive.

On to `OCc1cc(-c2ccccc2)nn1CC(O)c1ccc(Cl)cc1` (stereo unspecified), for which the outcome in the assay on A549 [2] and in the assay with A549 [3] was inactive. The outcome with A549 [4] was Active.

With `COc1ccc(C(O)Cn2nc(-c3ccc(Cl)cc3)cc2CO)cc1` (stereo unspecified), the outcome with A549 [1] was inactive.

As for `COc1ccc(-c2cc(CO)n(CC(O)c3ccccc3)n2)cc1` (stereo unspecified), in the assay on A549 [1], the outcome was inactive.

Consider `COc1ccc(C(O)Cn2nc(-c3ccccc3)cc2CO)cc1` (stereo unspecified), for which the result in the assay on A549 [1] was inactive.

Turning to `OCc1cc(-c2ccc(Cl)cc2)nn1CC(O)c1ccccc1` (stereo unspecified), the outcome in the assay with A549 [1] was inactive.

In the case of `COc1ccc(-c2cc(CO)n(CC(O)c3ccc(Cl)cc3)n2)cc1` (stereo unspecified), the outcome with A549 [2], in the assay with A549 [3] and in the assay with A549 [5] was inactive. Moreover, the result in the assay with A549 [4] was Active.
